In test [1] the test system is DNA. In words: Binding affinity to calf thymus DNA assessed as DNA intercalation at 50 uM by fluorescence spectrophotometry. It counts as nucleic-acid assay. The conditions noted are these: Bos taurus. The essentials:
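Fluorescence titration: increasing ct-DNA added to compound in phosphate buffer (pH 7.0); decrease in emission band at 500 nm monitored; binding constant derived from titration data by Benesi–Hildebrand method.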

In test [2] the test system is DNA. In words: Binding affinity to calf thymus DNA assessed as change in melting temperature by thermal denaturation assay. It counts as nucleic-acid assay. The conditions noted are these: Bos taurus.
The subject of test [3] is DNA. In words: Binding affinity to calf thymus DNA assessed as DNA intercalation at 50 uM by UV-visible spectrophotometry. The conditions noted are these: Bos taurus. It counts as nucleic-acid assay. The essentials: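 ct-DNA titrated (4–100 µM) into phosphate-buffered solution (pH 7.0) of compound at 50 µM; absorption spectra recorded by UV–visible spectrophotometry, tracking band shift and hypochromism.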

The next test relates to HCC 2998. In words: Growth inhibition of human HCC2998 cells at 10 uM after 48 hrs by SRB assay. It counts as functional. An outline of the steps: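 Cells grown in RPMI 1640 with 5% FBS and 2 mM L-glutamine, plated at 5000–40,000 cells/well by doubling time and preincubated 24 h (37 °C, 5% CO2); a time-zero plate is TCA-fixed. Single dose added, then 48 h incubation. Fixed with cold TCA, stained with 0.4% SRB, dye solubilized in 10 mM Tris base, absorbance at 515 nm; percent growth vs time-zero and untreated control.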

SMILES strings stand for the structures. Calls of active or inactive are those of the source. The rule behind the calls is not given here.

The ΔTm is the change in melting temperature against a reference sample. As for `Nc1ccc(Sc2ccc3c4c2cccc4c(=O)n2c4ccccc4nc32)cc1`, the result with DNA [1] and in the test on DNA [3] was Active. Moreover, the ΔTm with DNA [2] was found to be 8.2 °C.
For `O=c1[nH]cc(F)c(=O)[nH]1` [FLUOROURACIL], the “growth inhibition (GI)” value in the test with HCC 2998 is “Active”.
